One block for each molecule: values may come before it. Calls of active or inactive are those of the source. The calls are words filed in the database; no cut-off is given here.
Tests used:
[1] = molecular target: T1, Thymidylate kinase (Homo sapiens) (UniProt P23919); assay: Inhibition of GST-tagged human TMPK expressed in Escherichia coli BL21 at 2 uM incubated for 10 mins by luciferase-coupled TMPK assay
T1 sequence (whole entry): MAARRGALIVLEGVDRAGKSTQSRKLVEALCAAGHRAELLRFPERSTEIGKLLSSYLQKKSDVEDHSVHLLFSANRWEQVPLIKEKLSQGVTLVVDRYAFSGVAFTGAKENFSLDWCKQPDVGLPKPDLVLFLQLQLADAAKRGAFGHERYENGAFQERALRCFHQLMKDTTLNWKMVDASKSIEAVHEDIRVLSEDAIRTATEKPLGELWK

[2] = molecular target: T1, Thymidylate kinase (Homo sapiens); assay: Binding affinity to GST-tagged human TMPK expressed in Escherichia coli BL21 assessed as binding constant for compound to protein 1:1 stoichiometry by ITC analysis
How it was run: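 ITC in PBS pH 7.4 with 50% glycerol at 298 K, stirring at 1000 rpm. Compound (1.228 mM) injected into hTMPK (0.0817 mM): a first 0.5 μL injection, then 2 μL injections at 4-min spacing. Fitted for stoichiometry, association constant, ΔH and ΔS.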

Candida = assay: Inhibition of Candida Cdc8 incubated for 10 mins in presence of [gamma-32P]ATP by 32P-phosphate transfer assay
How it was run: (§1)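 hTMPK (0.2 μg) or Candida Cdc8 (0.02 μg; GST fusion from E. coli BL21, purified similarly). Compound preincubated 10 min, then enzyme added to 0.05 μM [γ-32P]ATP, 50 μM ATP and 50 μM dTMP in 100 mM Tris-HCl, 100 mM KCl, 10 mM MgCl2. Stopped by heating. Products separated by PEI-cellulose TLC (2 M acetic acid/0.5 M LiCl), and 32P-dTDP spots counted by scintillation.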

[3] = Inhibition of tyrosine kinase activity in protein samples from human MDA-MB-231 cells using TK substrate incubated for 30 mins; type: cell-based; conditions: MDA-MB-231, 0.5 h
How it was run: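 Tyrosine kinase immunoprecipitated from MB-231 cell protein extracts and suspended in kinase solution with 10 mM 2-mercaptoethanol. Diluted enzyme mixed with compound (from 5 mM aqueous dilution) and ATP on substrate-coated wells, 37 °C, 30 min. Phosphotyrosine detected with anti-phosphotyrosine (PY20)-HRP and HRP substrate, stopped with H2SO4, absorbance read at 450 nm.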

[4] = molecular target: T1, Thymidylate kinase (Homo sapiens); assay: Binding affinity to GST-tagged human TMPK expressed in Escherichia coli BL21 assessed as formation of disulfide bonds with Cys residues incubated for 30 mins at 25 degC in presence of trypsin by LC-MS/MS analysis
How it was run: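 hTMPK incubated with compound (20 μL of 10 mM DMSO stock in 1 mL PBS pH 7.4), 25 °C, 30 min. DTNB served as positive control and DMSO as negative control. Excess compound removed by dialysis against water. Digested with trypsin (1:50 w/w), 37 °C, 12 h, without denaturation or DTT reduction. Peptides analysed by nanoLC-ESI-MS/MS.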

[5] = Cytotoxicity in IL-3-dependent mouse 32D cells expressing Bcr-Abl after 3 days by WST-1 assay; type: functional, cell-based; conditions: 72 h
[6] = molecular target: T1, Thymidylate kinase (Homo sapiens); assay: Inhibition of GST-tagged human TMPK expressed in Escherichia coli BL21 incubated for 20 mins by NADH-coupled colorimetric assay
How it was run: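 Purified hTMPK at 25 °C in 100 mM Tris-HCl pH 7.5, 100 mM KCl, 10 mM MgCl2, 500 μM ATP, 250 μM TMP/CMP. Coupling mix: 500 μM phosphoenolpyruvate, 250 μM NADH, pyruvate kinase (4 units) and lactate dehydrogenase (5 units). NADH change read at 340 nm after 20 min.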

[7] = Cytotoxicity in mouse 32D cells after 3 days by WST-1 assay; type: cell-based; conditions: 72 h, time 3 day
[8] = molecular target: T1, Thymidylate kinase (Homo sapiens); assay: Inhibition of GST-tagged human TMPK expressed in Escherichia coli BL21 incubated for 10 mins in presence of [gamma-32P]ATP by 32P-phosphate transfer assay; how it was run: as §1
Thymidylate kinase = molecular target: T2, Thymidylate kinase (Homo sapiens, UniProt P23919); assay: Inhibition of GST-tagged human TMPK expressed in Escherichia coli BL21 incubated for 10 mins by luciferase-coupled TMPK assay
T2 sequence (P23919 whole entry): T1 sequence (whole entry)
How it was run: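 Purified hTMPK (10 μL of 0.1 μg/μL) and compound (10 μL of 10 μM, diluted from 10 mM DMSO stock) added to 100 mM Tris-HCl pH 7.5, 100 mM KCl, 10 mM MgCl2, 5 μM ATP, 100 μM dTMP. Reaction run 10 min at 25 °C. Remaining ATP read by CellTiter-Glo luminescence. IC50 from triplicate independent experiments.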

[9] = molecular target: T1, Thymidylate kinase (Homo sapiens); assay: Binding affinity to ATP binding site of GST-tagged human TMPK expressed in Escherichia coli […] assessed as mass shift of labeled peptides in presence of trypsin by LC-MS/MS analysis
How it was run: (§2)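 Purified hTMPK (from GST fusion in E. coli […], thrombin-cleaved) preincubated with biotin-arylazide photoprobe in PBS pH 7.4, 25 °C, 30 min, then irradiated with 254-nm UV light three times for 1 min each. Protein denatured in 6.5 M urea, reduced with DTT and alkylated with iodoacetamide. Digested with trypsin (1:50 w/w) or chymotrypsin (1:100 w/w), 37 °C, 16 h. Peptides analysed by nanoLC-ESI-MS/MS, with or without monomeric avidin enrichment.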

[10] = molecular target: T1, Thymidylate kinase (Homo sapiens); assay: Binding affinity to ATP binding site of GST-tagged human TMPK expressed in […] assessed as mass shift of labeled peptides in presence of chymotrypsin by LC-MS/MS analysis; how it was run: as §2
[11] = molecular target: T1, Thymidylate kinase (Homo sapiens); assay: Binding affinity to GST-tagged human TMPK expressed in Escherichia coli BL21 pre-incubated for 30 mins at 25 degC followed by absence of irradiation by HRP based Western blot analysis
How it was run: (§3)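 Photoprobe (6.8 μL of 3 mM DMSO stock) and purified hTMPK incubated in 1 mL PBS pH 7.4 with protease inhibitor cocktail, 25 °C, 30 min. Irradiation where applied: 254-nm UV, three 1-min exposures. Samples boiled in SDS sample buffer and run on 12% SDS-PAGE. Transferred to PVDF, probed with streptavidin-HRP, detected by chemiluminescence.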

[12] = molecular target: T1, Thymidylate kinase (Homo sapiens); assay: Binding affinity to GST-tagged human TMPK expressed in Escherichia coli BL21 pre-incubated for 30 mins at 25 degC followed by UV irradiation by HRP based Western blot analysis; how it was run: as §3

Compound: Cc1cc(C)c2c(=O)n(CC(=O)N3CCNCC3)sc2n1
K [2]: 127000 M⁻¹
inhibition [1]: 73.4%

Compound: CCOC(=O)N1CCN(C(=O)Cn2sc3nc(C)cc(C)c3c2=O)CC1
inhibition (Candida): inactive
IC50 [3]: > 100000 nM
Activity [4]: inactive
EC50 [5]: 880 nM
inhibition [6]: Active
Activity [7]: Non-Toxic
inhibition [8]: Active
inhibition [1]: 70%
IC50 (Thymidylate kinase): 1650 nM

Compound: O=c1c2ccccc2sn1-c1ccc(F)c(Cl)c1
inhibition [1]: < 2%

Compound: [N-]=[N+]=Nc1ccc2c(=O)n(CC(=O)N3CCN(CCOCCOCCOC(=O)CCCC[C@@H]4SC[C@@H]5NC(=O)N[C@@H]54)CC3)sc2c1
IC50 [3]: > 100000 nM
Activity [9]: 648 Da
Activity [10]: 422 Da
Activity [11]: inactive
Activity [12]: Active
inhibition [1]: 86.9%

Compound: O=c1c2ccccc2sn1-c1ccccc1
Activity [4]: Active

Compound: O=C(O)c1cc(SSc2ccc([N+](=O)[O-])c(C(=O)O)c2)ccc1[N+](=O)[O-]
Activity [4]: Active

More lines, main results first:

inhibition [1]: inactive
Compound: CC(C)(C)OC(=O)N1CCN(C(=O)COc2nsc3ccccc23)CC1

inhibition [1]: 7%
Compound: CCOC(=O)N1CCN(C(=O)CCCn2sc3ccccc3c2=O)CC1

inhibition [1]: inactive
Compound: CC(C)(C)OC(=O)N1CCN(C(=O)COc2nsc3ncccc23)CC1

IC50 [3]: > 100000 nM
inhibition [6]: Active
inhibition [1]: 91.3%
IC50 (Thymidylate kinase): 470 nM
Compound: CC(C)(C)OC(=O)N1CCN(C(=O)Cn2sc3ncccc3c2=O)CC1
EC50 [5]: 1400 nM
Activity [7]: Non-Toxic

IC50 [3]: > 100000 nM
inhibition [6]: Active
inhibition [1]: 91.3%
IC50 (Thymidylate kinase): 350 nM
Compound: CC(C)(C)OC(=O)N1CCN(C(=O)Cn2sc3ccccc3c2=O)CC1
EC50 [5]: 650 nM
Activity [7]: Non-Toxic

inhibition [1]: inactive
Compound: CCOC(=O)N1CCN(C(=O)COc2nsc3cc(C)cc(C)c23)CC1

inhibition [1]: 70%
Compound: CCOC(=O)N1CCN(C(=O)Cn2sc3ccccc3c2=O)CC1

inhibition [1]: 76.3%
Compound: Cc1cc(C)c2c(=O)n(CC(=O)N3CCN(C(=O)OC(C)(C)C)CC3)sc2n1
